# The source made the active and inactive calls. The calls are words filed in the database; no cut-off is given here.
# Key:
# Felid alphaherpesvirus 1 [1] = test: Antiviral activity against Feline herpes virus infected in cat CRFK cells assessed as reduction of virus-induced cytopathogenicity; format: functional, organism-based; details: Felid alphaherpesvirus 1, CRFK
# Human respirovirus 3 = test: Antiviral activity against Parainfluenza virus 3 infected in dog MDCK cells assessed as reduction of virus-induced cytopathogenicity; format: functional, organism-based; details: Human respirovirus 3, MDCK
# Human alphaherpesvirus 1 [2] = test: Antiviral activity against Herpes simplex virus 1 infected in human HEL cells assessed as reduction of virus-induced cytopathogenicity; format: functional, organism-based; details: Human alphaherpesvirus 1, HEL
# [3] = tested on: Vesicular stomatitis virus; test: Antiviral activity against Vesicular stomatitis virus infected in human HEL cells assessed as reduction of virus-induced cytopathogenicity; format: functional, organism-based
# Sindbis virus = test: Antiviral activity against Sindbis virus infected in dog MDCK cells assessed as reduction of virus-induced cytopathogenicity; format: functional, organism-based
# Human betaherpesvirus 5 [4] = test: Antiviral activity against Human cytomegalovirus infected in human HEL cells assessed as reduction of virus-induced cytopathogenicity; format: functional, organism-based; details: Human betaherpesvirus 5, HEL
# Punta Toro virus [5] = test: Antiviral activity against Punta Toro virus infected in dog MDCK cells assessed as reduction of virus-induced cytopathogenicity; format: functional, organism-based
# [6] = Cytotoxicity against cat CRFK cells assessed as alteration of cell morphology up to 100 uM by microscopic analysis; format: cell-based, Felis catus
# [7] = Cytotoxicity against human HEL cells assessed as alteration of cell morphology up to 100 uM by microscopic analysis; format: cell-based
# [8] = tested on: Respiratory syncytial virus; test: Antiviral activity against Respiratory syncytial virus infected in human HeLa cells assessed as reduction of virus-induced cytopathogenicity; format: functional, organism-based
# [9] = tested on: Human immunodeficiency virus 1; test: Antiviral activity against Human immunodeficiency virus 1 infected in human CEM cells assessed as reduction of virus-induced cytopathogenicity; format: functional, organism-based; details: Human immunodeficiency virus 1, CCRF-CEM
# Coxsackievirus B4 [10] = test: Antiviral activity against Coxsackievirus B4 infected in human HeLa cells assessed as reduction of virus-induced cytopathogenicity; format: functional, organism-based; details: Enterovirus B
# [11] = tested on: Human immunodeficiency virus 2; test: Antiviral activity against Human immunodeficiency virus 2 infected in human CEM cells assessed as reduction of virus-induced cytopathogenicity; format: functional, organism-based; details: Human immunodeficiency virus 2, CCRF-CEM
# [12] = tested on: Mammalian orthoreovirus 1; test: Antiviral activity against Reovirus 1 infected in dog MDCK cells assessed as reduction of virus-induced cytopathogenicity; format: functional, organism-based; details: Mammalian orthoreovirus 1, MDCK
# [13] = Cytotoxicity against human HeLa cells assessed as alteration of cell morphology up to 100 uM by microscopic analysis; format: cell-based
# Human alphaherpesvirus 2 [14] = test: Antiviral activity against Herpes simplex virus 2 infected in human HEL cells assessed as reduction of virus-induced cytopathogenicity; format: functional, organism-based; details: Human alphaherpesvirus 2, HEL
# [15] = tested on: Vesicular stomatitis virus; test: Antiviral activity against Vesicular stomatitis virus infected in human HeLa cells assessed as reduction of virus-induced cytopathogenicity; format: functional, organism-based
# Feline coronavirus = test: Antiviral activity against Feline coronavirus infected in cat CRFK cells assessed as reduction of virus-induced cytopathogenicity; format: functional, organism-based; details: Alphacoronavirus 1, CRFK
# [16] = Cytotoxicity against human CEM cells assessed as alteration of cell morphology by microscopic analysis; format: cell-based; details: CEM cells (CCRF-CEM)
# [17] = Cytotoxicity against dog MDCK cells assessed as alteration of cell morphology up to 100 uM by microscopic analysis; format: cell-based, Canis lupus familiaris
# Coxsackievirus B4 [18] = test: Antiviral activity against Coxsackievirus B4 infected in dog MDCK cells assessed as reduction of virus-induced cytopathogenicity; format: functional, organism-based; details: Enterovirus B
# [19] = Cytotoxicity against cat CRFK cells assessed as decrease in cell viability after 3 days by CellTiter 96 Aqueous One solution assay; format: cell-based, Felis catus; details: 72 h
# MT4 = test: Cytotoxicity against human MT4 cells assessed as decrease in cell viability after 5 days by CellTiter Glo assay; format: cell-based; details: mt4, 120 h
# How it was run: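 MT-4 cells, 2000/well, in RPMI 1640 with 10% FBS plus penicillin/streptomycin; 3-fold serial dilutions, 10 concentrations, final DMSO ≤0.5%; 10 µM puromycin and 0.5% DMSO controls.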
# [20] = tested on: Feline immunodeficiency virus; test: Antiviral activity against Feline immunodeficiency virus infected in cat CRFK cells assessed as decrease in FIV p24 antigen level treated post-viral infection measured after 6 days by ELISA; format: functional, organism-based; details: 144 h
# How it was run: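 CrFK cells (5000/well) pre-seeded 24 h at 37 °C, 5% CO2; washed with PBS containing 50 µg/ml DEAE-dextran, inoculated with 100 CCID50 FIV plus serial compound dilutions; after 2 h washed and overlaid with 5% FCS DMEM plus compound.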
# [21] = tested on: Human immunodeficiency virus 1; test: Antiviral activity against Human immunodeficiency virus 1 3B infected in human MT4 cells assessed as reduction of virus-induced cytopathicity treated post-viral infection measured after 5 days by Cell-Titer Glo assay; format: functional, organism-based; details: MT4, 120 h
# Human alphaherpesvirus 3 [22] = test: Antiviral activity against TK- Varicella zoster virus O7-1; format: functional, organism-based; details: Human alphaherpesvirus 3, O7-1
# Human alphaherpesvirus 2 [23] = test: Antiviral activity against Herpes simplex virus 2 at non-toxic concentration; format: functional, organism-based
# Human alphaherpesvirus 3 [24] = test: Antiviral activity against TK+ Varicella zoster virus OKA; format: functional; details: Human alphaherpesvirus 3, strain Oka vaccine
# Punta Toro virus [25] = test: Antiviral activity against Punta Toro virus infected in african green monkey Vero cells; format: functional, organism-based
# Felid alphaherpesvirus 1 [26] = test: Antiviral activity against Feline herpes virus at non-toxic concentration; format: functional, organism-based
# Human alphaherpesvirus 1 [27] = test: Antiviral activity against Herpes simplex virus 1 at non-toxic concentration; format: functional, organism-based
# Coxsackievirus B4 [28] = test: Antiviral activity against Coxsackievirus B4 infected in african green monkey Vero cells; format: functional, organism-based; details: Enterovirus B
# Human betaherpesvirus 5 [29] = test: Antiviral activity against Human cytomegalovirus at non-toxic concentration; format: functional, organism-based
# Vaccinia virus = test: Antiviral activity against Vaccinia virus at non-toxic concentration; format: functional, organism-based; details: Orthopoxvirus vaccinia
Structure (SMILES),EC50 (Felid alphaherpesvirus 1 [1]) [µg/mL],EC50 (Human respirovirus 3) [µg/mL],EC50 (Human alphaherpesvirus 1 [2]) [µg/mL],EC50 [3] [µg/mL],EC50 (Sindbis virus) [µg/mL],EC50 (Human betaherpesvirus 5 [4]) [µg/mL],EC50 (Punta Toro virus [5]) [µg/mL],MCC [6] [µg/mL],MCC [7] [µg/mL],EC50 [8] [µg/mL],EC50 [9] [µg/mL],EC50 (Coxsackievirus B4 [10]) [µg/mL],EC50 [11] [µg/mL],EC50 [12] [µg/mL],MCC [13] [µg/mL],EC50 (Human alphaherpesvirus 2 [14]) [µg/mL],EC50 [15] [µg/mL],EC50 (Feline coronavirus) [µg/mL],MCC [16] [µg/mL],MCC [17] [µg/mL],also measured
C[C@H](Cn1cnc2c(NCP(=O)(O)O)nc(N)nc21)OCP(=O)(O)O,> 100,> 100,> 100,> 100,> 100,> 100,> 100,> 100,> 100,> 100,> 100,> 100,> 100,> 100,> 100,> 100,> 100,> 100,> 100,> 100,EC50 (Coxsackievirus B4 [18]): > 100 µg/mL
C[C@H](Cn1cnc2c(N)nc(N)nc21)OCP(=O)(O)O,–,–,–,–,–,–,–,–,–,–,–,–,–,–,–,–,–,–,–,–,CC50 [19]: > 500 µM; CC50 (MT4): > 100 µM; EC50 [20]: 0.12 µM; EC50 [21]: 0.94 µM
CCCCCCCCCCCCCCCCOCCCOP(=O)([O-])CO[C@H](C)Cn1cnc2c(N)nc(N)nc21.[Na+],–,–,–,–,–,–,–,–,–,–,–,–,–,–,–,–,–,–,–,–,CC50 [19]: 96 µM; EC50 (Human alphaherpesvirus 3 [22]): 0.058 µg/mL; Activity (Human alphaherpesvirus 2 [23]): inactive; EC50 (Human alphaherpesvirus 3 [24]): < 0.032 µg/mL; EC50 (Punta Toro virus [25]): 12 µg/mL; CC50 (MT4): 19.8 µM; EC50 [20]: 0.00058 µM; Activity (Felid alphaherpesvirus 1 [26]): inactive; Activity (Human alphaherpesvirus 1 [27]): inactive; EC50 (Coxsackievirus B4 [28]): 9 µg/mL; EC50 [21]: 0.00224 µM; Activity (Human betaherpesvirus 5 [29]): inactive; Activity (Vaccinia virus): inactive
C[C@@H](O)CNc1nc(N)c2ncn(C[C@@H](C)O)c2n1,> 100,> 100,> 100,> 100,> 100,> 100,> 100,> 100,> 100,> 100,> 100,> 100,> 100,> 100,> 100,> 100,> 100,> 100,> 100,> 100,EC50 (Coxsackievirus B4 [18]): > 100 µg/mL
C[C@@H](O)CNc1nc(N)nc2c1ncn2C[C@@H](C)O,> 100,> 100,> 100,> 100,> 100,> 100,> 100,> 100,> 100,> 100,> 100,> 100,> 100,> 100,> 100,> 100,> 100,> 100,> 100,> 100,EC50 (Coxsackievirus B4 [18]): > 100 µg/mL
CCOC(=O)[C@H](C)NP(=O)(CO[C@H](C)Cn1cnc2c(N)nc(N)nc21)N[C@@H](C)C(=O)OCC,–,–,–,–,–,–,–,–,–,–,–,–,–,–,–,–,–,–,–,–,CC50 [19]: 215 µM; CC50 (MT4): > 100 µM; EC50 [20]: 1.1 µM; EC50 [21]: 0.29 µM
